# Assay results from different studies.
# Compare with care: the assays were run in different laboratories.
# Observed: enzyme activity
# Action: inhibitor
# EGFR: Epidermal growth factor receptor (EGFR, Homo sapiens, UniProt P00533)
# EGFR L858R/T790M: Epidermal growth factor receptor (EGFR, Homo sapiens, UniProt P00533, L858R/T790M)
SMILES,target,method,setting,IC50
COc1cc2ncnc(Nc3ccc(F)c(Cl)c3)c2cc1NC(=O)N/N=C/c1cccn1CCCN(C)C,EGFR,,,1.2 nM
C=C(Cl)C(=O)Nc1cc(Nc2nc(N3CCc4sccc4C3)c3sccc3n2)c(OC)cc1N(C)CCN(C)C,EGFR L858R/T790M,ELISA,,13 nM
COc1ccc2c(Oc3ccc4c(C(=O)Nc5ccccc5N)cccc4c3)ccnc2c1,EGFR,,,> 500 nM
COc1ccc(-c2csc(Nc3ccc4c(O)ncnc4c3)n2)cc1,EGFR,ELISA,,10.1 nM
CCC(=O)Nc1cc(Nc2nc(N3CCc4sccc4C3)c3cccnc3n2)c(OC)cc1N1CCSCC1,EGFR,ELISA,,> 1000 nM
CN1CCN(C/C=N/NC(=O)Nc2cc3c(Nc4ccc(F)c(Cl)c4)ncnc3cc2O[C@H]2CCOC2)CC1,EGFR L858R/T790M,,,11.6 nM
C=C(Cl)C(=O)Nc1cc(Nc2nc(N3CCOCC3)c3sccc3n2)c(OC)cc1N(C)CCN(C)C,"Epidermal growth factor receptor (EGFR, Homo sapiens, UniProt P00533, C797S/L858R/T790M)",ELISA,,> 1000 nM
O=C(N/N=C/CN1CCCCC1)Nc1cc2c(Nc3ccc(F)c(Cl)c3)ncnc2cc1O[C@H]1CCOC1,EGFR,,,0.1 nM
O=C1c2c(O)cc(O)cc2OC(c2ccc(O)c(O)c2)C1O (stereo not shown),EGFR,radiometric,,29000 nM
COc1cc2c(Nc3ccc(OCCn4ccnc4[N+](=O)[O-])c(Cl)c3)ncnc2cc1OCCCN1CCOCC1,EGFR,FRET,,190 nM
COc1cc2ncnc(Nc3ccc(F)c(Cl)c3)c2cc1NC(=O)N/N=C/c1cccn1CCN(C)C,EGFR L858R/T790M,,,21.7 nM
COc1ccc(-c2nn(-c3ccc(S(C)(=O)=O)cc3)cc2C=N/N=c2\[nH]c(-c3ccc([N+](=O)[O-])cc3)cs2)cc1,"Epidermal growth factor receptor (EGFR, Homo sapiens, UniProt P00533, L858R)",,,31 nM
C=C(Cl)C(=O)Nc1cc(Nc2nc(Nc3cnn(C)c3)c3sccc3n2)c(OC)cc1N1CCN(C)CC1,EGFR L858R/T790M,ELISA,,173 nM
COc1cc2c(Nc3ccc(OCCCn4ccnc4[N+](=O)[O-])c(Cl)c3)ncnc2cc1OCCCN1CCOCC1,EGFR,FRET,,330 nM
O=C(N/N=C/c1cccn1CCN1CCOCC1)Nc1cc2c(Nc3ccc(F)c(Cl)c3)ncnc2cc1O[C@H]1CCOC1,EGFR,,,0.6 nM
COC(=O)/C=C/c1ccc2ncnc(Nc3cccc(C(F)(F)F)c3)c2c1,EGFR,radiometric,,19.1 nM
COc1cc2ncnc(Nc3ccccc3)c2cc1OC,EGFR,mobility shift,,14 nM
Oc1ncnc2cc(Nc3nc(-c4ccc(C(F)(F)F)cc4)cs3)ccc12,EGFR,ELISA,,2.17 nM
CC(C)Cc1ccc(-c2nn(-c3ccc(S(C)(=O)=O)cc3)cc2/C=N/N=c2\[nH]c(-c3ccc([N+](=O)[O-])cc3)cs2)cc1,EGFR L858R/T790M,,,164 nM
CCN(CC)CCCn1cccc1/C=N/NC(=O)Nc1cc2c(Nc3ccc(F)c(Cl)c3)ncnc2cc1O[C@H]1CCOC1,EGFR L858R/T790M,,,12.8 nM
Oc1ncnc2cc(Nc3nc(-c4ccccc4)cs3)ccc12,EGFR,ELISA,,10 nM
COc1ccc(-c2nn(-c3ccc(S(C)(=O)=O)cc3)cc2/C=N/N=c2\[nH]c(-c3ccc(Br)cc3)cs2)cc1,EGFR L858R/T790M,,,31 nM
C=C(Cl)C(=O)Nc1cc(Nc2nc(Nc3cnn(C)c3)c3sccc3n2)c(OC)cc1N(C)CCN(C)C,EGFR L858R/T790M,ELISA,,5.9 nM
CN(C)C/C=N/NC(=O)Nc1cc2c(Nc3ccc(F)c(Cl)c3)ncnc2cc1O[C@H]1CCOC1,EGFR L858R/T790M,,,15.4 nM
Oc1ccc(-c2csc(Nc3ccc4c(O)ncnc4c3)n2)cc1,EGFR,ELISA,,16.3 nM
C=CC(=O)Nc1cc(Nc2nccc(-c3cn(C4CC4)c4ccccc34)n2)c(OC)cc1N(C)CCN(C)C,"Epidermal growth factor receptor (EGFR, Homo sapiens, UniProt P00533, L861Q)",TR-FRET,,1.07 nM
C=CC(=O)Nc1cc(Nc2nc(N3CCc4sccc4C3)c3cccnc3n2)c(OC)cc1N1CCC(N(C)C)CC1,EGFR L858R/T790M,ELISA,,349 nM
C=CC(=O)Nc1cc(Nc2nccc(Nc3cc(Cl)c(F)cc3C(C)(C)O)n2)c(OC)cc1N1CC[C@@H](N(C)C)C1,EGFR L858R/T790M,,with preincubation,13 nM
Cc1ccc(-c2csc(Nc3ccc4c(O)ncnc4c3)n2)cc1,EGFR,ELISA,,8.59 nM
O=C(N/N=C/CN1CCOCC1)Nc1cc2c(Nc3ccc(F)c(Cl)c3)ncnc2cc1O[C@H]1CCOC1,EGFR,,,1.5 nM
Fc1ccc(-c2n[nH]cc2C=NNc2ccnc3cc(Cl)ccc23)cc1,EGFR,mobility shift,,73000 nM
